Source: PubChem (several laboratories)
Shown are actives, neighbours in structure and some others; about 4.3% of the full set was active somewhere.
TAAR1 antag: human TAAR1 antagonism; Q96RJ0; inhibition, % at 3 µM; AID 624466; 1.5% of 360,000 active; CHO RD-HGA16 TAAR1, Fluo-8 calcium fluorescence, antagonist;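 active means inhibition above a per-plate cutoff, the mean inhibition of test compounds on that plate plus 3 SD, cut at about 49% in these data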;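 further: 0% = DMSO plus EC80 beta-PEA response and 100% = DMSO alone without agonist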
Target sequence (Q96RJ0 whole entry, looked up): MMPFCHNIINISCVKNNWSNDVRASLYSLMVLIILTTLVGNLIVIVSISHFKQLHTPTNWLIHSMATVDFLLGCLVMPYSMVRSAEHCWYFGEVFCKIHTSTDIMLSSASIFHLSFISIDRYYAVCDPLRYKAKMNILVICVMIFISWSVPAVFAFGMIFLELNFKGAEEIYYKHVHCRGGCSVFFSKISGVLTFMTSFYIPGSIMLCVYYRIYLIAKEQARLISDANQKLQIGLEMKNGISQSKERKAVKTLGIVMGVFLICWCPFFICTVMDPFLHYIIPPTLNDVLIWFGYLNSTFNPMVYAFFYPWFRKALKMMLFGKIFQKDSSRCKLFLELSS
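Test system – hTAAR1-expressing CHO RD-HGA16 cells, Gα16-coupled · Reagent – β-PEA at EC80 concentration, post-compound challenge · Compound dosing – 3 µM, single point · Timing – 140 s kinetic read after compound, 140 s after agonist · Detection – Fluo-8 intracellular calcium dye fluorescence, real-time kinetic reads · Control set – DMSO and EC80 PEA controls · Repeats – n of 1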
MC4R antagonist: human MC4R antagonism in cAMP assay; inhibition, % at 6.5 µM; 0.48% of 360,000 active; MC4R-expressing cells, MTII-stimulated cAMP, LANCE TR-FRET; P32245;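 active means inhibition above its plate's cutoff, the mean of tested wells on that plate plus 3 SD, cut at about 29% in these data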;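 further: 0% = Melanotan II alone and 100% = Melanotan II plus saturating MCL0020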
Target sequence (P32245 whole entry, looked up): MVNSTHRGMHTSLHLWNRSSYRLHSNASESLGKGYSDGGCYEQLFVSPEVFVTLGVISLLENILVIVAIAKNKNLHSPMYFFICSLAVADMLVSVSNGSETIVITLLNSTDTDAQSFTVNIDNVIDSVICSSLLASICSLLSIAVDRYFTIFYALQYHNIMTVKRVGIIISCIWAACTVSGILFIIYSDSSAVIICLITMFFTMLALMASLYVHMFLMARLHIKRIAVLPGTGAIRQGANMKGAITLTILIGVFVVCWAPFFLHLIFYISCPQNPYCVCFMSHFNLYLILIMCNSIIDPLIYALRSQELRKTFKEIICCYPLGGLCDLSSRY
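Test system: U2OS cells stably expressing human melanocortin 4 receptor (MC4R); also added: Melanotan II challenge; compound: 6.5 µM single dose; timing: 30-min compound preincubation, 1-h Melanotan II challenge, 1-h detection, room temperature; signal: Eu-cAMP/anti-cAMP TR-FRET, emission 671 nm; repeats: one well per compound, no replicates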
TAAR1 agonist: agonists of human TAAR1; Q96RJ0; CHO RD-HGA16 TAAR1, Fluo-8 calcium fluorescence; vehicle wells 0%, saturating PEA agonist 100%; activation, % at 3 µM; 0.99% of 360,000 active; AID 624467;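 active means activation above the mean activation of all test compounds in the run plus 3 SD, cut at about 38% in these data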
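System: CHO-derived RD-HGA16 cells with stable Gα16 and human TAAR1. Times: 17-24 h plating, Fluo-8 75 min 37 °C, 30 min RT. Measured by: calcium-sensitive Fluo-8 signal, excitation 470-495, emission 515-575 nm. Read-out basis: % activation relative to PEA EC100 response. Control set: DMSO and PEA EC100. Repeats: no replicates (n 1).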
m5-HT2A agonist: agonists of mouse serotonin 5-HT2A receptor (HTR2A); CHO-K1 mHTR2A beta-arrestin complementation, luminescence; percent of 30 µM serotonin response; activation, % at 7.6 µM; 0.66% of 360,000 active; AID 624169;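 active means activation above a run cutoff, the mean activation of all tested compounds plus 3 SD, cut at about 14% in these data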;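 further: 0% = plate median of compound wells and 100% = 30 µM serotonin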
MC4R ag barr: activates human MC4R beta-arrestin recruitment; P32245; U2OS MC4R beta-arrestin complementation, luminescence; percent of melanotan II response, DMSO zero; activation, % at 8.9 µM; 0.98% of 360,000 active; AID 540308;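 active means activation above a per-plate cutoff, the mean activation of sample wells on that plate plus 3 SD, cut at about 8% in these data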
Beta2AR agonist: agonists of human beta-2 adrenergic receptor inducing internalization; Am2.2-beta2AR cells, FAP receptor internalization, flow cytometry; response, % (concentration not given with the values); 0.43% of 340,000 active; AID 504454;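 active means response above a set limit, near 3 SD of response in nonfluorescent compounds, cut at about 42% in these data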
TAAR1 ag conf: human TAAR1 agonism, confirmed; CHO RD-HGA16 TAAR1, Fluo-8 calcium fluorescence; scaled: DMSO 0%, maximal phenethylamine 100%; 82% of 2,400 active; shares compounds with TAAR1 agonist; activation, % at 3 µM; AID 651783;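 active means activation above a cutoff set at the run's mean compound activation plus 3 SD, cut at about 39% in these data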
Ga16 nonsel ag: nonselective agonism, TAAR1 counter-screen; 50% of 2,400 active; activation, % at 3 µM; shares compounds with TAAR1 agonist; CHO-Ga16 parental, Fluo-8 calcium fluorescence; normalized to maximal ATP response, DMSO zero;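 active means activation above the run cutoff, the mean activation over all tested wells plus 3 SD, cut at about 12% in these data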;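 further: 0% = DMSO wells and 100% = maximal ATP response on the peak over basal ratio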
TAAR1 desens: TAAR1 response desensitization, agonist counter-screen; shares compounds with TAAR1 agonist; CHO RD-HGA16 hTAAR1, Fluo-8 calcium, beta-PEA response inhibition; inhibition, % at 3 µM; 46% of 2,400 active; AID 651951;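 active means inhibition above the run cutoff, the mean inhibition of all test compounds plus 3 SD, cut at about 49% in these data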;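 further: beta-PEA stimulus applied at its EC80; loss of beta-PEA calcium signal after compound pretreatment read as receptor desensitization; 0% = DMSO with beta-PEA at EC80 and 100% = DMSO alone without agonist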
Ga16 nonsel ant: nonselective Ga16 antagonism, counter-screen. shares compounds with TAAR1 agonist. CHO-Ga16 ATP-induced calcium, Fluo-8 fluorescence. inhibition, % at 3 µM. 39% of 2,400 active;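 active means inhibition above the plate's mean compound inhibition plus 3 SD, computed per plate, cut at about 22% in these data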;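 further: 0% = EC80 ATP with DMSO and 100% = DMSO wells without ATP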
* = called active by the depositor; i = inactive; / = no result given.

SMILES	TAAR1 antag	MC4R antagonist	TAAR1 agonist	m5-HT2A agonist	MC4R ag barr	Beta2AR agonist	TAAR1 ag conf	Ga16 nonsel ag	TAAR1 desens	Ga16 nonsel ant
C[C@H]1Cn2cnc(C(=O)Nc3ccc(CNC(=O)OC(C)(C)C)cc3)c2C(=O)N1	13	14	6	-3	-1	/	/	/	/	/
O=C(NC1CCCC1)C1CCN(C(=O)c2ccccc2Cl)CC1	-6	1	0	1	-1	-5	/	/	/	/
Cc1nc2ccccc2c2oc(C(=O)N3CCC(C)CC3)cc12	-3	4	-1	4	-2	-16	/	/	/	/
COc1cccc(-c2c(C(=O)N/N=C(\C)c3cccnc3)nnn2-c2nonc2N)c1	-8	-1	7	-8	-4	-8	/	/	/	/
CC(C)CC(C(=O)N1CCc2ccccc2C1)N1C(=O)c2ccccc2C1=O (configuration not stated)	37	4	75*	1	0	4	77*	3	65*	15
Cc1ccc(S(=O)(=O)N2CCC3(CC2)OCCO3)s1	-21	-1	1	1	-3	-1	/	/	/	/
C[C@H](CO)N1C[C@H](C)[C@@H](CN(C)C(=O)Nc2ccc(C(F)(F)F)cc2)Oc2c(NC(=O)c3ccncc3)cccc2C1=O	-6	4	1	2	-2	0	/	/	/	/
O=C(NCCc1ccccc1)/C(=C\c1ccc([N+](=O)[O-])cc1)NC(=O)c1ccc(Br)cc1	-15	-8	56*	-1	1	-4	36	0	-3	9
C=CCN(c1ccc(C(=O)NCCN2CCOCC2)cc1)S(C)(=O)=O	-4	18	2	-2	1	7	/	/	/	/
CCc1nc2sc3c(c2c(=O)n1N)CC(C)(C)OC3	-3	3	5	0	-1	-1	/	/	/	/
COc1ccc(NC(=O)CN(C)C(=O)Cc2c(C)nc3ccccc3c2C)cc1	-40	0	0	-2	-2	-3	/	/	/	/
CC(Sc1ccsc1[N+](=O)[O-])C(=O)NCc1ccccc1 (configuration not stated)	1	/	2	/	/	/	/	/	/	/
COc1ccc(C(=O)CCN2CCCC(C)C2)cc1 (configuration not stated)	16	26	79*	-1	-3	-1	76*	1	18	2
CC(C)C[C@@H](CO)NS(=O)(=O)c1c(F)cccc1F	5	-6	-1	-5	-1	-6	/	/	/	/
N#Cc1ccc(OCCCN2CCC(C(O)(c3ccccc3)c3ccccc3)CC2)cc1	25	/	40*	/	/	/	54*	18*	27	17
CCC(Oc1ccc(C)cc1)C(=O)Nc1ccccc1C(=O)N1CCOCC1 (configuration not stated)	-1	3	3	0	3	6	/	/	/	/
Cc1nn(C)cc1CN(C)C(=O)C1CCC(=O)N(CCc2cccc(F)c2)C1 (configuration not stated)	-11	5	2	3	0	/	/	/	/	/
CCN1CCc2nc3sc(C(=O)N4CCc5ccccc5C4)c(N)c3cc2C1	14	-8	80*	-6	1	-4	67*	4	12	13
Cc1cc(N2CCCCC2)nc(NCc2ccccc2)n1	64*	3	100*	-10	-1	-9	73*	38*	71*	50*
O=C(Nc1nccs1)c1nc[nH]c1C(=O)N1CCc2ccccc2C1	82*	5	82*	0	-1	-14	103*	4	94*	8
CC(C)c1ccc(OCCCN2CCC(C(O)(c3ccccc3)c3ccccc3)CC2)cc1	46	/	41*	/	/	/	59*	35*	59*	55*
C/C(=N\NC(=O)c1nnn(-c2nonc2N)c1-c1ccccc1)c1ccco1	-19	5	106*	-3	-3	-8	120*	87*	27	1
C[C@H]1CN(S(=O)(=O)C(C)(C)C)[C@@H](CCO)/C1=C\c1ccccc1	-11	/	1	/	/	/	/	/	/	/
O=C(COC(=O)CCNS(=O)(=O)c1ccccc1)NC1CC1	2	0	9	2	-1	-1	/	/	/	/
Cc1cc(N)n2ncc(-c3ccccc3)c2n1	5	-9	9	-3	0	5	/	/	/	/
SMILES	TAAR1 antag	MC4R antagonist	TAAR1 agonist	m5-HT2A agonist	MC4R ag barr	Beta2AR agonist	TAAR1 ag conf	Ga16 nonsel ag	TAAR1 desens	Ga16 nonsel ant
COc1cc(/C=C/C(=O)O)cc(S(=O)(=O)Nc2ccccc2C(=O)NCc2ccco2)c1OC	-23	1	1	2	0	-6	/	/	/	/
CCCOC(=O)c1ccc(Cl)c(NC(=O)c2ccc(-c3ccccc3)cc2)c1	10	6	12	-2	4	14	/	/	/	/
O=C(CNCc1ccccn1)N1CCc2ccccc2C1	3	-2	47*	4	0	-3	28	0	-2	6
COc1cccc(NC(=O)CN(C)C(=O)CNC(=O)c2sc3ccccc3c2Cl)c1	-12	2	1	0	-1	-10	/	/	/	/
CCCn1c(SCC(=O)N2CCc3ccccc3C2)nc(O)cc1=O	/	-3	/	-8	-3	4	/	0	/	1
CCCCCOc1ccc(Br)cc1CSC(=N)N	93*	-23	93*	-4	2	11	106*	60*	102*	71*
OC[C@@H]1CN(CCN2CCOCC2)C[C@H](n2cnc3c(NCc4ccc(F)cc4)ncnc32)O1	-2	1	1	3	-1	/	/	/	/	/
O=C(NCCc1ccccc1)c1ccc([N+](=O)[O-])cc1	32	14	56*	-2	0	-5	97*	5	57*	-4
O=c1[nH]ncc(N/N=C\c2ccc(O)cc2O)c1Cl	30	-33	73*	-1	-1	0	80*	1	67*	9
